The subject of series [1] is corneal epithelial scrape wounds. The series is described as follows: In vivo corneal epithelial wound healing. Also on record: species or system C57BL/6 mice. In outline:
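C57BL/6 mice (9–13 weeks) were anaesthetised with ketamine 100 mg/kg plus xylazine 10 mg/kg ip. A 2-mm diameter corneal epithelial scrape wound was made in the right eye with an Algerbrush. Then 5 μL of test peptide (2, 64 or 640 μg/mL) or PBS vehicle was applied topically immediately, 5 min later, and at 6, 12 and 18 h. Wounds were stained with 1.5 μL 1% sodium fluorescein every 6 h until closure (24 h), imaged, and their areas measured.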

The subject of the next series is S. aureus 49525_Xen36. The series is described as follows: Time-kill bactericidal activity, bioluminescence. It is filed as cell-based, Staphylococcus aureus. The conditions noted are these: 30 minutes' incubation, Fig. 4. In outline:
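Bioluminescent S. aureus Xen36 was grown from a single colony in LB overnight at 37°C with agitation. It was diluted 1:10 into fresh LB for 2 h at 37°C to mid-log phase and adjusted by OD600 to 1 × 10⁷ CFU/mL. Then 100 μL per well was exposed to a concentration series of test peptide for 30 min. Viable-cell luminescence was read by IVIS Lumina imaging (open filter, binning 4, f-stop 1, 30 s count). Results are mean ± SE of triplicates from two independent experiments.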

A further series relates to P. aeruginosa 19660_Xen5. Briefly: Time-kill bactericidal activity, bioluminescence. It is filed as cell-based, Pseudomonas aeruginosa. Conditions: Fig. 2. Summed up:
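Luciferase-tagged strain grown from a single colony in LB at 37°C overnight with agitation, diluted 1:10 into fresh LB and grown 2 h at 37°C to mid-log. Adjusted by OD600 to 1 × 10⁷ CFU/mL and exposed to test compound at several concentrations for 0, 30, 60 and 120 min. Viable cells quantified noninvasively by bioluminescence imaging. Mean ± SE of triplicates from two independent experiments.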

Square brackets hold non-standard residues; d marks the D form. Peptide text beside a SMILES is read from it. Orn = NCCC[C@H](N)C(=O)O

With `C[C@H](NC(=O)[C@H](Cc1ccccc1)NC(=O)[C@H](C)NC(=O)[C@H](Cc1ccccc1)NC(=O)[C@H](CCCN)NC(=O)[C@H](C)NC(=O)[C@H](Cc1ccccc1)NC(=O)[C@H](CCCN)NC(=O)[C@H](CCCN)NC(=O)[C@H](C)NC(=O)[C@H](Cc1ccccc1)NC(=O)[C@H](CCCN)NC(=O)[C@H](CCCN)NC(=O)[C@H](Cc1ccccc1)NC(=O)[C@H](CCCN)NC(=O)[C@H](CCCN)NC(=O)[C@H](C)NC(=O)[C@H](Cc1ccccc1)NC(=O)[C@H](CCCN)NC(=O)[C@H](CCCN)NC(=O)[C@H](C)NC(=O)[C@@H](N)Cc1ccccc1)C(=O)N[C@@H](Cc1ccccc1)C(=O)O` [RP444] (H-FA[Orn][Orn]FA[Orn][Orn]F[Orn][Orn]FA[Orn][Orn]FA[Orn]FAFAF-OH), in series [1] (at 24 hours following topical ocular administration, 2, 64 or 640 μg/mL), the “wound closure vs vehicle” value is “No statistically significant difference in closure”. The “effect on corneal epithelial wound healing” value in series [1] (mice, topical 5 μL RP444 2, 64 or 640 μg/mL at 0 h, 5 minutes, 6, 12, 18 hours post wound, two independent experiments, n = 7-10 mice/group) is given as “did not affect corneal epithelial wound healing”.

Regarding `NC[C@H]1O[C@H](O[C@H]2[C@H](O)[C@@H](O[C@H]3O[C@H](CO)[C@@H](O)[C@H](N)[C@H]3O)[C@H](N)C[C@@H]2N)[C@H](N)C[C@@H]1O` [tobramycin], the “bactericidal activity against S. aureus” value in the series on S. aureus 49525_Xen36 is on record as “neither tobramycin nor vancomycin exhibited any bactericidal effect”. The “bactericidal activity following 60 minutes of exposure” value in the series with P. aeruginosa 19660_Xen5 (60 minutes) is listed as “bactericidal effects at 60 minutes”.

Take `CN[C@H](CC(C)C)C(=O)N[C@H]1C(=O)N[C@@H](CC(N)=O)C(=O)N[C@H]2C(=O)N[C@H]3C(=O)N[C@H](C(=O)N[C@H](C(=O)O)c4cc(O)cc(O)c4-c4cc3ccc4O)[C@H](O)c3ccc(c(Cl)c3)Oc3cc2cc(c3O[C@@H]2O[C@H](CO)[C@@H](O)[C@H](O)[C@H]2O[C@H]2C[C@](C)(N)[C@H](O)[C@H](C)O2)Oc2ccc(cc2Cl)[C@H]1O` [vancomycin]: in the series on S. aureus 49525_Xen36, the “bactericidal activity against S. aureus” value is given as “neither tobramycin nor vancomycin exhibited any bactericidal effect”. For the same compound, the “bactericidal activity during the short incubation time period” value in the series with P. aeruginosa 19660_Xen5 (2 hours) is recorded as “no evidence of bactericidal activity”.

Source of the values: article PMC5730364 (Investigative Ophthalmology & Visual Science, 2017).
